Measurements as given in ChEMBL document CHEMBL1156535, “Thiocarbamates as non-nucleoside HIV-1 reverse transcriptase inhibitors. Part 1: Parallel synthesis, molecular modelling and structure-activity relationship studies on O-[2-(hetero)arylethyl]-N-phenylthiocarbamates” (Bioorg Med Chem, 2008).
Activity calls are given as the source filed them. The rule behind the calls is not given here.

Experiments:
[1] = tested on: HIV-1 Y181C mutant (Human immunodeficiency virus 1); assay: Antiviral activity against HIV1 with reverse transcriptase Y181C mutation in human MT4 cells assessed as reduction of virus-induced cytopathogenicity by MTT assay; settings: Human immunodeficiency virus 1, MT4
[2] = tested on: HIV-1 K103N/Y181C mutant (Human immunodeficiency virus 1); assay: Antiviral activity against HIV1 with reverse transcriptase K103N/Y181C mutation in human MT4 cells assessed as reduction of virus-induced cytopathogenicity by MTT assay; settings: for EC50: Human immunodeficiency virus 1, MT4
[3] = Cytotoxicity against human MT4 cells by MTT assay; assay type: cell-based
Procedure, shortened: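 Mock-infected MT-4 cells; viability by MTT method; CC50 taken as concentration reducing viability by 50%. Mean of three separate experiments, variation among triplicates under 10%.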

[4] = tested on: Human immunodeficiency virus 1; assay: Antiretroviral activity against HIV1 in human MT4 cells assessed as reduction in virus-induced cytopathogenicity by MTT assay; assay type: functional, organism-based; settings: Human immunodeficiency virus 1, MT4
Procedure, shortened: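 MT-4 cells infected with HIV-1; MTT read-out of viability; EC50 taken as concentration giving 50% protection from virus-induced cytopathogenicity. Mean of three separate experiments, variation among triplicates under 10%.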

[5] = Selectivity index, ratio of CC50 for human MT4 cells to EC50 for HIV1; assay type: toxicity, cell-based; settings: read-out: Ratio CC50/EC50
[6] = tested on: Human immunodeficiency virus 1; assay: Antiviral activity against HIV1 in human C8166 cells assessed as reduction of p24 antigen level; assay type: functional, organism-based; settings: Human immunodeficiency virus 1, C8166
Procedure, shortened: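 C8166 cultures infected with HIV-1; p24 antigen levels measured; EC90 taken as dose lowering p24 by 90%.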

EC90 [6] [µM] | Structure (SMILES) | EC50 [1] [µM] | EC50 [2] [µM] | CC50 [3] [µM] | EC50 [4] [µM] | selectivity ratio [5] | Activity [2]
– | O=C1Nc2ccc(Cl)cc2[C@@](C#CC2CC2)(C(F)(F)F)O1 [EFAVIRENZ] | 0.01 | 0.04 | – | – | – | –
– | CC(=O)c1ccc(NC(=S)OCCc2ccccn2)cc1 | – | – | ≥ 100 | > 100 | – | –
– | COc1ccc(NC(=S)OCCc2ccccc2)cc1 | – | – | – | 17 | 2.1 | –
– | Fc1cccc(NC(=S)OCCc2ccccn2)c1 | – | – | ≥ 100 | 1.1 | ≥ 91 | –
– | S=C(Nc1ccccc1)OCCc1ccccc1 | – | – | – | 6 | 17 | –
– | S=C(Nc1ccc(Br)cc1)OCCc1ccccn1 | 20 | – | 37 | 0.2 | 185 | inactive
– | FC(F)(F)c1cc(NC(=S)OCCc2ccccn2)ccc1Cl | – | – | 42 | 5.5 | 7.6 | –
– | S=C(Nc1ccc(I)cc1)OCCc1ccccn1 | – | – | 34 | 0.5 | 68 | –
– | S=C(Nc1ccc(Cl)cc1Cl)OCCc1ccccn1 | – | – | > 100 | 2.9 | > 34 | –
– | Fc1cccc(F)c1NC(=S)OCCc1ccccn1 | – | – | > 100 | 38 | > 2.6 | –
– | Cc1cccc(NC(=S)OCCc2ccccn2)c1 | – | – | > 100 | 7.7 | > 13 | –
– | Cc1ccc(NC(=S)OCCc2ccccn2)cc1Cl | – | – | 59 | 0.7 | 84 | –
– | Cc1ccc(NC(=S)OCCc2ccncc2)cc1 | – | – | > 100 | 63 | > 1.6 | –
– | S=C(Nc1ccc(Cl)cc1)OCCc1ccncc1 | – | – | 70 | > 70 | < 1 | –
– | Cc1ccc(NC(=S)OCCc2ccccn2)cc1 | – | – | 75 | 1.7 | 44 | –
– | COc1ccc(NC(=S)OCCc2ccccn2)cc1 | – | – | 48 | 5.6 | 8.6 | –
– | O=[N+]([O-])c1cccc(NC(=S)OCCc2ccccn2)c1 | 87 | 91 | 100 | 1.6 | 63 | –
– | S=C(Nc1cccc(Cl)c1)OCCc1ccccn1 | – | – | 47 | 1.4 | 34 | –
– | S=C(Nc1ccc(Cl)cc1)OCCc1ccccn1 | – | – | 52 | 0.1 | 520 | –
– | O=[N+]([O-])c1ccc(NC(=S)OCCc2ccncc2)cc1 | – | – | > 100 | > 100 | – | –

EC90 [6] [µM] | Structure (SMILES) | EC50 [1] [µM] | EC50 [2] [µM] | CC50 [3] [µM] | EC50 [4] [µM] | selectivity ratio [5] | Activity [2]
0.015 | S=C(NCCc1ccccn1)Nc1ccc(Br)cn1 [TROVIRDINE] | – | – | – | – | 3000 | –
– | CC(C)c1ccc(NC(=S)OCCc2ccccn2)cc1 | – | – | 45 | > 45 | < 1 | –
– | S=C(Nc1ccc(Cl)c(Cl)c1)OCCc1ccccn1 | – | – | 40 | 0.2 | 200 | –
– | S=C(Nc1ccccc1Cl)OCCc1ccccn1 | – | – | > 100 | 43 | > 2.3 | –
– | Fc1ccc(F)c(NC(=S)OCCc2ccccn2)c1 | – | – | > 100 | 9 | > 11 | –
– | Cc1ccccc1NC(=S)OCCc1ccccn1 | – | – | > 100 | 69 | > 1.4 | –
– | O=[N+]([O-])c1cc(NC(=S)OCCc2ccccn2)ccc1Cl | – | – | 41 | 0.1 | 410 | –
– | CCc1ccc(NC(=S)OCCc2ccccn2)cc1 | – | – | 44 | 10 | 4.4 | –
– | N#Cc1ccc(NC(=S)OCCc2ccccn2)cc1 | – | – | 45 | 0.2 | 225 | –
– | Fc1cc(F)cc(NC(=S)OCCc2ccccn2)c1 | – | – | > 100 | 9 | > 11 | –
– | COc1ccc(NC(=S)OCCc2ccncc2)cc1 | – | – | 59 | > 59 | < 1 | –
– | S=C(Nc1ccccc1)OCCc1cccs1 | – | – | > 100 | 14 | > 7.1 | –
0.8 | O=[N+]([O-])c1ccc(NC(=S)OCCc2ccccn2)cc1 | – | – | > 100 | 0.7 | > 143 | –
– | Cc1ccc(NC(=S)OCCc2ccccc2)cc1 | – | – | > 100 | 4.3 | > 23 | –
– | CN(C)c1ccc(NC(=S)OCCc2ccccn2)cc1 | – | – | 60 | > 60 | < 1 | –
– | Fc1ccc(NC(=S)OCCc2ccccn2)cc1 | – | – | > 100 | 1.2 | > 83 | –
– | S=C(Nc1ccccc1)OCCc1ccccn1 | – | – | > 100 | 7.4 | > 14 | –
– | FC(F)(F)c1ccc(NC(=S)OCCc2ccccn2)cc1 | – | – | 50 | 13 | 3.8 | –
– | O=[N+]([O-])c1ccc(NC(=S)OCCc2ccccc2)cc1 | – | – | > 100 | 0.9 | > 111 | –
– | S=C(Nc1ccc(Cl)cc1)OCCc1ccccc1 | – | – | > 100 | 0.5 | > 200 | –
